HKDC1 inh: HKDC1 hexokinase inhibitors, primary screen, biochemical, fluorescence, uHTS | recombinant HKDC1, G6PDH/diaphorase resazurin coupled fluorescence | inhibition, % at 20 µM | 340,000 compounds, 0.16% hits | AID 493160, 2011;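 active = inhibition above about 35% when tested at 20 µM, limit read from the data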;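 also: plate controls were DMSO wells with enzyme for no effect and DMSO wells lacking enzyme for full effect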
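Assay system: in-house recombinant HK5 (HKDC1) enzyme. Input: HKDC1 at 5 µg/mL. Medium: Tris pH 8.0 buffer with MgCl2, Tween-20, BSA, BME. Dosing: single 20 µM dose. Schedule: 90 min reaction incubation at room temperature, dark. Signal: resazurin-to-resorufin fluorescence via G6PDH and diaphorase coupling, 525/613 nm. Controls: DMSO-enzyme wells negative, buffer-substituted wells positive.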
Hsp70 activator: Hsp70 transcriptional activators, primary screen, cell-based, HeLa, Hsp70 promoter luciferase, luminescence, 10 µM; HeLa Hsp70 promoter luciferase reporter; scaled: vehicle 0, proteasome-inhibitor control 100%; activation, % at 10 µM; 200,000 compounds, 0.04% hits;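 active = activation above the mean across all tested compounds plus 3 SD, cutoff set per campaign, cut at about 5.5% in these data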;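 also: 100% = MG132 at 30 µM as the positive control and 0% = DMSO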
Tb hexokinase: Trypanosoma brucei hexokinase 1 inhibitors, primary screen, biochemical, G6PDH-coupled NADH absorbance, MLSCN library; recombinant TbHK1, G6PDH-coupled NADH A340; inhibition, % at 10 µM; 220,000 compounds, 0.11% hits; AID 1430, 2008;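 active = inhibition of 50% or more in the single-dose primary screen; inactive = inhibition below 50%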
HSP90 inh: HSP90 inhibitors, primary screen, cell lysate, luminescence. Heat shock protein HSP 90 (rabbit reticulocyte lysate; luciferase refolding). Rabbit reticulocyte lysate, luciferase refolding luminescence, 3 h. inhibition, % at 5.6 µM. 290,000 compounds, 0.91% hits. AID 1789, 2009;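 active = inhibition above the screen-wide mean plus 3 SD, computed separately per campaign, cut at about 16% in these data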;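 also: 0% = DMSO wells and 100% = 60 µM geldanamycin wells; inhibitors lower the luminescence because luciferase stays unfolded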
HSF1 inh: HSF1 inhibitors in luciferase reporter cells, primary screen, cell-based, NIH3T3, luminescence. NIH3T3-HGL HSE-luciferase, MG132-induced, luminescence 8 h; stronger effect = lower value. activity change, negative = inhibition, % at 7.5 µM (by protocol). 300,000 compounds, 0.77% hits;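 active = more than half of replicate wells show activity change below -50%, luminescence cut by over half; inconclusive = some wells, but at most half, below -50%; inactive = no replicate well below -50%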;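 also: luciferase reports HSF-1 transcriptional activity via heat shock element; 0% = median of DMSO wells and -100% = zero luminescence signal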
HSF-1 act: HSF-1 activators, primary screen, NIH3T3-HGL cells, MG132 stress, luminescence, single point; NIH3T3-HGL HSF-1 luciferase reporter, 8 h; 100% = twice DMSO control signal; activation, % at 9 µM; 300,000 compounds, 1.7% hits; AID 504408, 2011;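 active = mean replicate activation of at least 50% with a set share of replicates each reaching 50%; inconclusive = only one of those two conditions met; inactive = mean below 50% and too few replicates reaching it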;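 also: 0% = median of the neutral control wells and 100% = twice that signal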
HSP90 confirm: HSP90 inhibitors, confirmation, cell lysate, luminescence | inhibition, % at 5.9 µM | shares compounds with HSP90 inh | 2,300 compounds, 64% hits | rabbit reticulocyte lysate, luciferase refolding luminescence, 3 h; in the data active = inhibition above about 18%;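 also: 0% = vehicle wells and 100% = reference inhibitor wells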
FLuc counter: firefly luciferase inhibitors, HSP90 counter-screen, confirmation, artefact control for HSP90 inhibitor project, biochemical, luminescence, triplicate. shares compounds with HSP90 inh. purified native firefly luciferase. inhibition, % at 5.9 µM. 2,300 compounds, 48% hits;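 active = inhibition above the mean inhibition of all tested sample wells plus 3 SD, cut at about 10% in these data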;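 also: 0% = DMSO with luciferase and 100% = wells lacking luciferase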
Target sequence (P08659 whole entry, looked up): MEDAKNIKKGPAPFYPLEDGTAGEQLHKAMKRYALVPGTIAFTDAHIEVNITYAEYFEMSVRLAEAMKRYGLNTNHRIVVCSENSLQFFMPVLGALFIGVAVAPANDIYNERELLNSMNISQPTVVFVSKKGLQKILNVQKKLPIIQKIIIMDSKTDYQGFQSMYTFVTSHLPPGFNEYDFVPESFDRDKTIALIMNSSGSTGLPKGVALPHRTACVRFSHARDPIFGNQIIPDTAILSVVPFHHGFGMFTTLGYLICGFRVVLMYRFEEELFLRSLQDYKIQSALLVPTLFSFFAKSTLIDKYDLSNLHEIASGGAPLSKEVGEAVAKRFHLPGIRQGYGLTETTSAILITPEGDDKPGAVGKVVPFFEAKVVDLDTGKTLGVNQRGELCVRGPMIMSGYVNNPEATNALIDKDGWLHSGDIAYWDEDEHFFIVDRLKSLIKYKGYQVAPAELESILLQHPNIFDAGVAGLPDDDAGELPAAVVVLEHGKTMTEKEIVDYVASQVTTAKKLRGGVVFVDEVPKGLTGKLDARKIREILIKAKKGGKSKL
An asterisk follows results filed as active; ? = inconclusive; . = not tested or not shown. Only some compounds are listed: those with a hit (about 3.1% of all), similar ones and a draw of the others.

SMILES	HKDC1 inh	Hsp70 activator	Tb hexokinase	HSP90 inh	HSF1 inh	HSF-1 act	HSP90 confirm	FLuc counter
CN(CC1COc2ccccc2O1)C(=O)CSc1ncccn1 (configuration not stated)	-6	.	.	.	.	.	.	.
O=C(O)c1ccn(CSc2cc(Cl)ccc2Cl)n1	-4	.	.	.	.	.	.	.
COc1ccc([C@@H]2CC(=O)c3c(O)cc(O)cc3O2)cc1O	-4	.	.	.	.	.	.	.
Cc1ccc(NC(=O)CN2C(=O)S/C(=C\c3ccc(-c4cccc(C(=O)O)c4C)o3)C2=O)cc1	.	0	19	26*	0	3	24*	-6
COC(=O)c1ccc(-c2ccc(/C=N/NC(=O)CC3(C)OCCCO3)o2)cc1	-7	0	-46	17*	-9	-4	26*	0
Cc1oc(-c2ccc(Cl)cc2)cc1C(=O)O	-6	.	-7	20*	15	32	18*	4
O=C(Cn1cnnn1)NC1CCCN(Cc2ccccc2F)C1 (configuration not stated)	4	.	.	-2	-4	-12	.	.
COC(=O)c1cc(S(=O)(=O)Nc2cccc(-c3cnco3)c2)oc1C	-2	.	.	-1	-7	-8	.	.
Cc1cccc(CC(=O)N2CCC(N3CCC(C(=O)N4CCOCC4)CC3)CC2)c1	0	0	-2	51*	-8	-1	-7	-8
Cc1cc(C(=O)CN2C(=O)C(=O)N(Cc3ccccc3)C2=O)c(C)n1-c1ccccc1F	-4	0	0	2	2	-6	.	.
CCCN(CCC)CCCNC(=O)Cn1cnc2sc(C)c(S(=O)(=O)N3CCOCC3)c2c1=O	-7	.	.	-1	-7	-5	.	.
Cc1ccccc1C(=O)NN1C(=O)CSC1=S	0	0	18	-3	-13	-8	.	.
CCOC(=O)c1c(-c2ccc(C)o2)csc1NC(=S)NC(=O)c1ccccc1Br	1	0	-22	21*	82	85*	5	-6
COC(=O)c1cc(C)ccc1OCc1ccc([N+](=O)[O-])cc1	2	.	-12	-5	11	8	.	.
COc1ccccc1N1CCN(C(=S)Nc2cccc(C)c2)CC1	-9	0	-1	27*	?	-48	29*	1
COC(=O)c1ccc(COC(=O)c2ccc(C)c(S(=O)(=O)N3CCCCC3)c2)cc1	-1	.	.	.	.	.	.	.
CC(C)C1Cc2ccccc2-c2[nH]c(=S)[nH]c(=O)c21 (configuration not stated)	3	.	.	.	-1	7	.	.
CC(=O)Nc1cc(C(=O)OCC(=O)c2ccccc2)ccc1C	3	0	-5	24*	3	39	60*	-17
O=C(/C=C/c1ccccc1)Nc1cc(NC(=O)/C=C/c2ccccc2)cc(C(=O)O)c1	13	.	.	32*	-3	-14	41*	9.6*
CC1(C)Oc2ccc(NC(=O)C3COc4ccccc4O3)cc2O1 (configuration not stated)	-3	0	0	27*	-11	-25	49*	44*
Cc1ccc(S(=O)(=O)N2CCCC2)cc1C(=O)NCCOc1ccccc1	-4	.	.	.	.	.	.	.
COc1cc(NC(C)CCCN)c2ncccc2c1 (configuration not stated)	13	.	.	.	2	-9	.	.
CCOC(=O)c1sc2nc(C)nc(SC(C)C(=O)NC3CC3)c2c1C (configuration not stated)	9	.	.	.	.	.	.	.
CC1CCN(C2=NC(=O)/C(=C/c3ccccc3F)S2)CC1	0	.	.	23*	-68*	-74	35*	14*
COc1cc(SC)ccc1C(=O)Nc1ccccn1	-1	.	-2	18*	17	39	47*	38*
SMILES	HKDC1 inh	Hsp70 activator	Tb hexokinase	HSP90 inh	HSF1 inh	HSF-1 act	HSP90 confirm	FLuc counter
COc1ccc(OC)c(Cc2nnc(CCC(=O)NC3C4CC5CC(C4)CC3C5)o2)c1 (configuration not stated)	3	0	-4	18*	-6	5	-7	-6
CCOc1ccccc1NC(=O)COC(=O)c1cnc(C)cn1	-5	.	.	.	.	.	.	.
O=C(O)c1ccc(-c2nc3ccccc3s2)o1	15	.	-71	63*	8	15	80*	24*
CCc1ccn2cc(-c3cc(-c4ccccc4)no3)nc2c1	-1	.	-16	82*	-69*	-74	86*	84*
COc1ccc(NC(=S)NNC(=O)Cn2nc([N+](=O)[O-])cc2C)cc1	12	0	8	41*	3	15	4	1
CC(C)(C)c1nn(-c2ccccc2)c2[nH]c(=O)c(CNCc3ccco3)cc12	-9	0	4	-4	-6	9	.	.
C=CCn1c(C)cc(C(=O)COc2ncnc3sccc23)c1C	-5	0	-5	18*	-6	-11	45*	33*
Cc1cc(NC(=O)Nc2ccccc2[N+](=O)[O-])n(C)n1	8	.	.	-1	-2	6	.	.
O=C(Nc1ccc2c(c1)OCCO2)c1ccccc1	2	.	.	24*	12	29	27*	17*
COC(=O)c1ccc(NC(=O)c2ccc3nsnc3c2)cc1	0	.	.	68*	10	23	-15	-27
O=C1NCCNC1c1ccccc1 (configuration not stated)	-2	.	.	.	.	.	.	.
Cn1c(=N)n(CC(=O)c2ccccc2)c2ccccc21	-7	.	-6	29*	-2	5	6	0
CCCCN=C1NN=C(c2ccc3c(c2)OCCO3)CS1	-27	-1	-5	52*	-37	-36	42*	35*
CC1C(=O)Nc2ccc(S(=O)(=O)N3CCCCCC3)cc21 (configuration not stated)	-7	.	.	.	.	.	.	.
COc1ccc2cc3cc(C(=O)N4CCCCCC4)oc3nc2c1	17	.	.	17*	-5	-5	40*	22*
